From ChEMBL document CHEMBL4513216, “Probing the Open Global Health Chemical Diversity Library for Multistage-Active Starting Points for Next-Generation Antimalarials” (ACS Infect Dis, 2020)

assay: Toxicity liver stage against HepG2, at 10uM; format: cell-based; parameters: test concentration 10 uM, cell line HepG2-A16-CD81EGFP; conditions: human, HepG2-A16-CD81EGFP cells; read-out: INHIBITION
Summary of the method: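 Uninfected HepG2-A16-CD81EGFP cells, 3 × 10^3 per well, 1536-well, plated on prespotted compound at 10 μM final, parasite-free screening media added to match infected plates; puromycin 10 μM positive, DMSO 0.5% negative; run in parallel with 48 h PbLuc assay at 37 °C, 5% CO2; viability by CellTiter-Glo luminescence, normalized to controls.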

SMILES | cytotoxicity at 10 µM [%]
CC(C)N1C[C@@H]2OCC(=O)N(Cc3ccccc3)[C@@H]2C1 | 10.5
CCCSc1ncccc1C(=O)NCc1ccc(N(C)C)cc1 | 8.07
CC[S+](CC)[c-]1c(=O)[nH]c(=O)n(CCc2ccc(F)cc2)c1=O | 4.12
COc1ccc(CC(C)(O)CNC(=O)c2cccs2)cc1 (configuration not stated) | -4.69
O=C(NCC(F)(F)F)c1ccc(-n2cncn2)nn1 | -1.66
CCc1ccc2c(C3CN(C(C)=O)C3)ncn2c1 | 2.16
CCn1ncc2c1C(COC)CN(Cc1ccc(C)o1)C2 (configuration not stated) | 5.41
CN1Cc2c(C(=O)NCC3CCCO3)ncn2-c2ccccc2S1(=O)=O (configuration not stated) | -141
O=C(c1cccnc1)N1CCN(CC2CC2)c2ncccc2C1 | 2
O=C1CC(c2cccc(O)c2)c2c(c(C(=O)O)cn2-c2ccccc2)N1 (configuration not stated) | 1
Cc1cc(C(=O)N2CC[C@H](OCC3CC3)[C@@H]2Cc2cccnc2)no1 | -6.44
COc1ccc(OC)c(C(C)NS(=O)(=O)c2cn(C)nc2C)c1 (configuration not stated) | 8.35
CN1CCN(C(=O)c2cc(-c3ccco3)cs2)CC1 | 1.63
CC(C)(C)C(=O)N1CCC(c2noc(C3CCC(=O)N3)n2)CC1 (configuration not stated) | -3.06
O=C(CC1CCCC1)N1CCC(c2nnc(-c3ccccn3)o2)CC1 | -3.32
Cc1nc(Nc2nccs2)cc(C2CN(C(C)C)C2)n1 | -5.42
Cc1ccc2[nH]c(C3CCN(C)CC3)nc2c1 | 6.79
O=C(NCCO)C1(Cc2ccccc2-c2ccncc2)CCOCC1 | 2.27
CCc1nnc(Nc2cccc(C3CCN(C(=O)CNC)CC3)n2)s1 | -31.2
Cc1nc(Nc2cnccn2)cc(C2CCN(c3ncccn3)C2)n1 (configuration not stated) | -19.5
CNc1cc(C2CCCN2Cc2ccc(OCC(=O)O)cc2)ccn1 (configuration not stated) | -21.9
CC(=O)N1CCN(CC(N)=O)CC(COc2ccccc2)C1 (configuration not stated) | -28.7
COCC(=O)N1CCN(Cc2cc(-c3ccncc3)nn2C)CC1 | -4.17

SMILES | cytotoxicity at 10 µM [%]
CC(=O)N(C)CC(=O)Nc1cc(C(F)(F)F)c[nH]c1=O | 4.57
CN(Cc1ccc(Br)c2cccnc12)S(C)(=O)=O | 2.92
COc1c(C)cnc(CN2CCn3c(nnc3C3CC3)C2)c1C | -4.94
Cc1cc(C)cc(NCCC(=O)NC2CCN(C(=O)C3CC3)CC2)c1 | 2.4
CC(NC(=O)Nc1cccnc1N1CCCC1)c1ccccn1 (configuration not stated) | 8.05
O=C(Nc1cc[nH]n1)c1ccc(COCC(F)(F)F)cc1 | -7.46
O=C(NCc1ccccn1)N1CC=C(c2ccccc2)CC1 | 14.9
Cc1nn(C)cc1C(=O)NCc1cc(N(C)C)nc2ccccc12 | 2.29
Cc1noc(CN2CCN(CCS(C)(=O)=O)CC2)n1 | -10.1
O=C(Nc1ccc(N2CCOCC2)nc1)N1CCc2sccc2C1 | -2.26
CSC(C)(C)CNC(=O)NCc1cccc(-n2cncn2)c1 | -14.4
Cc1ccc(CNC2CCc3nc(C(C)C)nn3C2)o1 (configuration not stated) | -1.85
Cc1cnn(CC2CCCCN2C(=O)c2ccc3c(c2)nnn3C)c1 (configuration not stated) | -6.36
COc1ccc(C)cc1CCNS(C)(=O)=O | 2.39
Cc1ccc(-n2ccnc2)c(C(=O)NCCOCC(F)(F)F)c1 | -136
Cc1oc(-c2ccc(Cl)cc2)nc1C(=O)NC1=NCCS1 | 4.65
O=C(CNC1CCc2ncnn2C1)N(C1=CCCCC1)C1CC1 (configuration not stated) | -8.07
CS(=O)(=O)c1cccc(S(=O)(=O)NC(=O)CC2CCCCC2)c1 | -3.17
COCCNC(=O)N1CCCCC1CNC(=O)Nc1ccccc1 (configuration not stated) | -0.244
CC(C)(C)c1cnc(CNc2cccc(Cn3cnnc3)c2)o1 | 2.72
CCCN(CCc1ccccn1)C(=O)Cn1cnnn1 | 2.52
CC(O)C1CCN(C(=O)CCOc2ccccc2F)CC1 (configuration not stated) | -5.63
Cc1ccc(CCC(=O)N2CCOCC2)cc1Cl | 12.3

SMILES | cytotoxicity at 10 µM [%]
Cc1ccc(F)c(NCc2ccc(C(=O)N(C)C)[nH]2)c1 | 4.96
CC(CNC(=O)N1CCSCC1)Cc1cccs1 (configuration not stated) | -8.63
NC(=O)C1CCCN1Cc1cccc(NC(=O)c2ccsc2)c1 (configuration not stated) | 16.3
COCCc1noc(CN(C)C2CCCN(c3ccc(C)nn3)C2)n1 (configuration not stated) | 19.3
CCOCCCNC(=O)c1ccccc1S(C)(=O)=O | -1.58
COCCO[C@H]1CCN(C(=O)c2ccsc2)[C@H]1Cc1cnn(C)c1 | -72.8
Cc1nc2c(C)cccc2cc1C(=O)N1CCC2(CCN(C)CC2)C1 | -4.39
Cn1nc(CO)c2c1CCN(c1ncnc3c1CCNC3)C2 | -0.132
Cc1ncsc1CCN(C)C(=O)c1ccc(CN2CCCCC2)cc1 | -4.38
CCN(CC)C(=O)Cn1cc(-c2nc(C(C)C)no2)nn1 | 2.28
COc1c(F)cc(CN2CCC3(CC2)C(C(=O)O)CC(=O)N3C)cc1Cl (configuration not stated) | 5.13
CC(C)Cc1cc(C(=O)NC(C)(C)c2nnc(N)s2)n(C)n1 | 0.91
COc1ccc2c(=O)n(CC3CCNC3)ccc2c1OC (configuration not stated) | 5.76
Cc1ncnc(NCCCN2CCCCC2CO)c1C (configuration not stated) | -2.35
CCSCCn1cc(-c2nccs2)nn1 | 0.935
CCN(C)c1ccc(C(=O)NCCCc2ccccn2)cn1 | -43.7
O=C1CC(c2ccc3ccccc3n2)c2c(n[nH]c2C2CCC2)N1 (configuration not stated) | -6.43
O=C(CCc1cc2n(n1)CCNC2)NCCS(=O)(=O)N1CCCC1 | 0.487
CN(CCCO)C(=O)c1ccc2c(c1)nc(N1CC[C@H](O)C1)n2C | -1.46
CCN(Cc1ccncc1)C(=O)c1cn(CCCc2ccccc2)nn1 | 3
OCCO[C@H]1C[C@@H](O)C12CCN(Cc1nc(C(F)(F)F)no1)CC2 | 0.145
COCCC1CCCCN1Cc1nc(Cc2cccc(F)c2)no1 (configuration not stated) | -142
CSc1nccc(N2CCN(C)C3(CCNC(=O)CC3)C2)n1 (configuration not stated) | 18.7

SMILES | cytotoxicity at 10 µM [%]
CCOCCCC(=O)N(C)C(c1cccc(F)c1)c1ccccn1 (configuration not stated) | -10.2
Cn1cc(CCNC(=O)N2CCCC(c3nncn3C)C2)cn1 (configuration not stated) | -4.41
CN(CCCOc1ccccc1)Cc1nc2c(cnn2C)c(=O)[nH]1 | -3.23
Cc1cccc(C)c1OCCNC(=O)CN1CCN(C)CC1C (configuration not stated) | -6.28
Cc1cccc(NC(=O)C(C)Nc2cccc(CN3CCOC3=O)c2)c1 (configuration not stated) | 6.92
c1ccc(-c2nc(CNCC3CCCN3c3cccnn3)co2)cc1 (configuration not stated) | -12.7
Cc1cc(CN2CCN(C(=O)NC(C)Cn3cccn3)CC2)no1 (configuration not stated) | -7.45
Cc1ccccc1OCC(O)CN1CCC(c2ccn[nH]2)CC1 (configuration not stated) | 0.531
Cc1cnn(CC2CCCCN2Cc2nnsc2Cl)c1 (configuration not stated) | -2.93
Cc1ncc(CN2CCCC(c3cc(C(F)(F)F)[nH]n3)C2)s1 (configuration not stated) | -17.8
CCN1CCC(CNC(=O)Nc2cc(C)on2)C1 (configuration not stated) | -7.33
Cc1cnn(CCNCc2ccc(OCc3cccnc3)cc2)c1 | -12.1
Cc1nn(C)c(N(C)C)c1CNCc1cccc(Cn2cncn2)c1 | -7.85
Cc1cnn(CC(C)NCc2ccncc2)c1 (configuration not stated) | -2.81
O=C1NCC(C(=O)Nc2ncc(Cc3ccccc3F)s2)N1 (configuration not stated) | -1.11
Cc1noc(C(C)C)c1C(=O)NCCC(=O)N1CCCCC1 | 0.632
Cc1nnc(NC(=O)CN2CCc3nn(C(C)C)c(=O)cc3C2)s1 | -18.9
CCOc1cccc(CNCc2ccc(NC(=O)NC(C)C)cc2)c1 | -11.5
CC(=O)N(Cc1noc(C)n1)C1CCN(Cc2cccc(C#N)c2)C1 (configuration not stated) | -0.645
Cc1cnn(CC2CCCCN2C(=O)c2ccc3c(c2)COC3)c1 (configuration not stated) | -24.7
O=C(CN1CCOC(Cn2cccn2)C1)Nc1ccncc1 (configuration not stated) | 0.748
COc1ccc(-c2noc(CN3CC(n4cccn4)C3)n2)c(OC)c1 | -11.2
CCOc1ccccc1C(CC(=O)Nc1nc(C)cs1)NC(C)=O (configuration not stated) | -10.9

SMILES | cytotoxicity at 10 µM [%]
CCc1n[nH]c(C2CN(Cc3nnc(C4CC4)n3C)CCO2)n1 (configuration not stated) | 5.25
Cn1cc(CN2CCO[C@@H]3CN(Cc4ccoc4)C[C@@H]3C2)cn1 | 2.14
Cc1noc([C@@H]2C[C@H]3OCC[C@H]3N(C(C)C)C2)n1 | -125
COCc1nn(C(C)C)c2c1CCN(Cc1ccccn1)C2 | 8.04
CN1CCN(Cc2cn3c(n2)CN(Cc2ccc(F)cc2)CC3)CC1 | -113
O=S(=O)(C1CC1)N1CCc2ncnc(N3CCCC3)c2CC1 | -98.6
CN1CCN(Cc2cnc3n2CCN(CCc2ccccc2)C3)CC1 | -6.98
Cc1cnc(N2C[C@H]3C[C@H](C(=O)N4CCN(C)CC4)N(C)[C@H]3C2)nc1 | -135
COCCN1CCO[C@H]2CCN(C(=O)c3cccs3)CC[C@@H]21 | -0.234
CCC(=O)N1C[C@@H]2CCN(c3cnccn3)C[C@@H]2C1 | -13.2
CC(c1ccc(F)cc1F)N1CCN(CCC(=O)O)CC1 (configuration not stated) | -3.6
CS(=O)(=O)NCc1ncn2c1CN(Cc1cccs1)CCC2 | -66.8
Cc1nc(CO[C@H]2CN(Cc3ccccn3)[C@@H]3CCCO[C@H]23)cs1 | 1.33
Cc1cnc(C(=O)N2CCCC(c3c(C)c(=O)nc4n3CCC4)C2)cn1 (configuration not stated) | -26.5
COc1cc(OC)cc(-c2cc(CN)nc3ccnn23)c1 | -0.945
CN(Cc1ccco1)C1CCC12CCN(C(=O)N1CCCC1)CC2 (configuration not stated) | -1.54
CC(C)n1nc(CNc2ncccn2)c2c1CN(C1CCOCC1)CC2 | -129
CCn1cc(C(=O)N2C[C@H]3CC(Oc4ccccc4)C[C@H]3C2)cn1 (some centres not stated) | 5.75
CC(=O)N1C[C@H]2CC[C@@H](C1)N(S(=O)(=O)c1cc(F)ccc1C)C2 | 2.91
CN(C)C1(CNC(=O)CC=Cc2ccc(F)cc2)CCOCC1 | 8.99
